Pf Dd2 growth = P. falciparum Dd2 growth inhibitors, primary screen, SYBR Green fluorescence, single dose replicates | 72 h; hits give low values | activity change, % at 10 µM | 94,000 compounds, 2.3% hits | AID 1159554, 2015; in the data active means activity change below about -80%; inconclusive means no clear call, values can overlap the other calls
IDH1 R132H inh = inhibitors of IDH1 R132H reductase, primary screen, biochemical, plate reader, single point; diaphorase/resazurin fluorescence, 60 min; inhibition, % at 10 µM; 70,000 compounds, 0.18% hits; AID 624101, 2012; in the data active means inhibition above about 34%; inconclusive means no clear call, values can overlap the other calls; inactive means below about 11%
Target sequence (O75874 whole entry R132H): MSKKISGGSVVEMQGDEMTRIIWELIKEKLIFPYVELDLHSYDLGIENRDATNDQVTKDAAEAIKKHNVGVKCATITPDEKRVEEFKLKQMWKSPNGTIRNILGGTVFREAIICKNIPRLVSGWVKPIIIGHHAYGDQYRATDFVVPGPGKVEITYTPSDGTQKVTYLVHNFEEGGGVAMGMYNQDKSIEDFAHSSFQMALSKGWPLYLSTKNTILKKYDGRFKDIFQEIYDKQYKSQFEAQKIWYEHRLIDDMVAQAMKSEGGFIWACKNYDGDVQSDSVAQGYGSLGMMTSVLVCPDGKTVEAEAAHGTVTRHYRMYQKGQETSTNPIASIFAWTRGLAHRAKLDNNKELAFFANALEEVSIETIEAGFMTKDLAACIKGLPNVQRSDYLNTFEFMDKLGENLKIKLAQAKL
KDM4C inh = inhibitors of GASC-1 (KDM4C) histone demethylase, primary screen, biochemical, single concentration HTS | AID 720574, 2013 | inhibition, % at 12.5 µM | GST-KDM4C 2-372, H3K9me3 peptide, LANCE TR-FRET | 96,000 compounds, 0.15% hits | Lysine-specific demethylase 4C (Homo sapiens), Q9H3R0;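 active means mean replicate inhibition above about 25%, with at least 55% of replicates also reaching it, limit read from the data, passing the limit was not always enough; inconclusive means only one of those two conditions met; inactive means neither condition met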
Target sequence (Q9H3R0 2-372 limits assumed): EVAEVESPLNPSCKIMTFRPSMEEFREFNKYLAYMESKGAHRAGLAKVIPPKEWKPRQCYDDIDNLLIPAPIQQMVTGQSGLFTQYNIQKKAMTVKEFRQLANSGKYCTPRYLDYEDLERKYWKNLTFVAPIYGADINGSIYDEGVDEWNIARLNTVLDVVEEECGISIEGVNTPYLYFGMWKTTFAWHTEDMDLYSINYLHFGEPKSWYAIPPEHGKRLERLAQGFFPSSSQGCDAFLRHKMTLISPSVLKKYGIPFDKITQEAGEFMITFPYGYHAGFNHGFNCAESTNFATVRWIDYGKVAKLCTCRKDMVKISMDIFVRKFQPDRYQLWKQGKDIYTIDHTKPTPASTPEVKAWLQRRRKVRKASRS
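Test system – GST-tagged GASC-1 (JMJD2C) catalytic fragment, aa 2-372 · Medium – HEPES buffer, pH 7.5, plus ascorbate · Reagent – H3K9me3 peptide with Fe(II)/2OG · Compound – one test concentration per compound · Timing – 30 min reaction, 60 min detection, RT · Technique – TR-FRET with Eu antibody and ULight streptavidin, EDTA stop · Read-out basis – inhibition from TR-FRET ratio decrease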
T cruzi growth-1 = T. cruzi intracellular proliferation inhibitors, primary screen, cell-based, beta-gal Tulahuen parasites, NIH3T3 host, luminescence; T. cruzi beta-gal in NIH3T3, GalScreen luminescence, 90 h; inhibition, % at 8.34 µM; 77,000 compounds, 5.9% hits; AID 624255, 2012;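 active means mean inhibition above about 93%, with at least 55% of replicates each passing it, limit read from the data, passing the limit was not always enough; inconclusive means only one of those two conditions holds; inactive means neither condition holds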
T cruzi growth-2 = T. cruzi intracellular proliferation inhibitors, confirmation, cell-based, NIH3T3 host, beta-gal parasite, luminescence, cherry-pick. shares compounds with T cruzi growth-1. T. cruzi beta-gal in NIH3T3, GalScreen luminescence, 90 h. inhibition, % at 8.35 µM. 5,600 compounds, 72% hits;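 active means mean replicate inhibition above about 95% and at least 55% of replicates individually reaching it, limit read from the data; inconclusive means only one of the two criteria is met; inactive means neither criterion is met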
T cruzi growth-3 = inhibitors of intracellular T. cruzi replication, confirmation, NIH3T3 host cells, beta-gal parasites, cherry-pick, set 2 | 5,600 compounds, 21% hits | inhibition, % at 2.09 µM | T. cruzi beta-gal in NIH3T3, GalScreen luminescence, 90 h | AID 651740, 2012 | shares compounds with T cruzi growth-1;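 active means mean inhibition above about 95%, with at least 55% of replicates also reaching it, limit read from the data; inconclusive means meets just one of the two conditions; inactive means meets neither condition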
NIH3T3 tox = cytotoxicity in mouse NIH/3T3 fibroblasts, confirmation, cytotoxicity control for T. cruzi proliferation inhibitor project, cell-based, cherry-pick, single point; shares compounds with T cruzi growth-1; NIH/3T3 viability, CellTiter-Glo ATP luminescence, 90 h; cytotoxicity (signal decrease), % at 8.35 µM; 5,600 compounds, 14% hits;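 active means mean signal decrease across replicates above about 35% based on untreated-well scatter, with enough replicates individually passing, limit read from the data; inconclusive means no rule stated though some were filed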
3T3 cytotox 2 = NIH/3T3 fibroblast cytotoxicity, confirmation, cytotoxicity control, cell-based, cherry-pick, single point, set 2. shares compounds with T cruzi growth-1. NIH/3T3 viability, CellTiter-Glo ATP luminescence, 90 h. inhibition, % at 24.9 µM. 5,600 compounds, 56% hits;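 active means mean loss of cell viability signal at or above a set limit, and enough replicates individually reaching it; inconclusive means meets only the mean limit or only the replicate share; inactive means meets neither condition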
Large screens that a line does not name were inactive (follow-up assays come after a bar, where shown); ! = a repeat was not active. Only some compounds are listed: those with a hit (about 5.8% of all), similar ones and a draw of the others.

COc1cccc(S(=O)(=O)Nc2ccc3c(c2)C(=O)N(C)[C@H]2CC[C@@H](CC(=O)NCC4CCCCC4)O[C@H]2CO3)c1	none (no result: IDH1 R132H inh)
Cc1cc(C(=O)NCc2nc(-c3ccccc3)no2)ccc1[N+](=O)[O-]	none (no result: Pf Dd2 growth, KDM4C inh, T cruzi growth-1)
C[C@H](CO)N1C[C@H](C)[C@H](CN(C)C(=O)Nc2ccc(C(F)(F)F)cc2)OCCCC[C@H](C)Oc2ccc(NC(=O)c3ccncc3)cc2C1=O	T cruzi growth-1 107 (no result: IDH1 R132H inh) | T cruzi growth-2 109 | T cruzi growth-3 99 | NIH3T3 tox inactive | 3T3 cytotox 2 37
Cc1cccc(S(=O)(=O)N2CCCCN3[C@H](C2)[C@@H](c2ccc(C#C[C@H](C)O)cc2)[C@@H]3CO)c1	T cruzi growth-1 101 (no result: IDH1 R132H inh) | T cruzi growth-2 102 | T cruzi growth-3 inactive | NIH3T3 tox 65 | 3T3 cytotox 2 27
Cc1ccc(S(=O)(=O)N(C)C[C@@H]2OCCCC[C@@H](C)Oc3ccc(NS(=O)(=O)c4ccc(F)cc4)cc3C(=O)N([C@@H](C)CO)C[C@@H]2C)cc1	T cruzi growth-1 102 | T cruzi growth-2 105 | T cruzi growth-3 inactive | NIH3T3 tox inactive | 3T3 cytotox 2 inactive
C[C@H](CO)N1C[C@H](C)[C@H](CN(C)CC2CCCCC2)OCCCC[C@H](C)Oc2ccc(NC(=O)Nc3ccccc3)cc2C1=O	T cruzi growth-1 inconclusive | T cruzi growth-2 98.2 | T cruzi growth-3 inactive | NIH3T3 tox inactive | 3T3 cytotox 2 105.2
COc1cccc(S(=O)(=O)Nc2ccc3c(c2)[C@@H]2C[C@H](CC(=O)O)O[C@@H](CO)[C@@H]2O3)c1	none
C[C@@H]1CN([C@@H](C)CO)S(=O)(=O)c2ccc(-c3cccc(F)c3)cc2O[C@H]1CN(C)C(=O)Nc1cc(F)ccc1F	T cruzi growth-1 115 | T cruzi growth-2 101 | T cruzi growth-3 inactive | NIH3T3 tox 51 | 3T3 cytotox 2 57
COc1ccc(S(=O)(=O)Nc2ccc3c(c2)C(=O)N([C@H](C)CO)C[C@H](C)[C@H](CN(C)Cc2ccc4c(c2)OCO4)OCCCC[C@H](C)O3)cc1	T cruzi growth-1 inconclusive (no result: IDH1 R132H inh) | T cruzi growth-2 103.3 | T cruzi growth-3 inconclusive | NIH3T3 tox inactive | 3T3 cytotox 2 105.3
CCCC(=O)Nc1ccc2c(c1)C(=O)N(C)C[C@@H](OC)[C@@H](C)CN(C(=O)c1ccccn1)[C@H](C)CO2	none
C[C@H](NC(=O)C[C@H]1C[C@@H]2c3cc(NS(=O)(=O)c4ccc(F)cc4)ccc3O[C@@H]2[C@H](CO)O1)c1ccccc1	none
COc1cccc(S(=O)(=O)N[C@H]2CC[C@H](CCn3cc(-c4ccccc4OC)nn3)O[C@@H]2CO)c1	T cruzi growth-1 inconclusive | T cruzi growth-2 inactive | T cruzi growth-3 inactive | NIH3T3 tox inactive | 3T3 cytotox 2 inactive
CC(C)C(=O)Nc1ccc(S(=O)(=O)Nc2nccc(/C=C/c3ccccc3F)n2)cc1	none (no result: Pf Dd2 growth, KDM4C inh, T cruzi growth-1)
O=S(=O)(c1ccccc1)N1CCCCN2[C@H](C1)[C@H](c1ccc(C#CC3CCCC3)cc1)[C@@H]2CO	none (no result: IDH1 R132H inh)
COc1cccc(-c2ccc([C@H]3[C@H](CO)N4CCCCN(C(=O)NC(C)C)C[C@@H]34)cc2)c1	T cruzi growth-1 108.2 (no result: IDH1 R132H inh) | T cruzi growth-2 109.7 | T cruzi growth-3 inactive | NIH3T3 tox 37.1 | 3T3 cytotox 2 31.2
CO[C@@H]1CN(C)C(=O)c2cc(NS(=O)(=O)c3cccc(F)c3)ccc2OC[C@H](C)N(Cc2cc(F)ccc2F)C[C@H]1C	none
CCCN(C)C[C@H]1OCCCC[C@@H](C)Oc2ccc(NC(=O)C3CCCCC3)cc2C(=O)N([C@H](C)CO)C[C@@H]1C	none (no result: IDH1 R132H inh)
CCCN(C)C[C@H]1OCCCC[C@@H](C)Oc2ccc(NC(=O)C3CCCCC3)cc2C(=O)N([C@@H](C)CO)C[C@H]1C	Pf Dd2 growth -81, T cruzi growth-1 102 (no result: IDH1 R132H inh) | T cruzi growth-2 104 | T cruzi growth-3 inactive | NIH3T3 tox inactive | 3T3 cytotox 2 inactive
O=C(NCC1CC1)[C@@H]1[C@@H](CO)[C@@H]2Cn3c(ccc(-c4cccnc4)c3=O)[C@@H]2N1C(=O)NC1CCCC1	T cruzi growth-1 inconclusive (no result: IDH1 R132H inh) | T cruzi growth-2 inactive | T cruzi growth-3 inactive | NIH3T3 tox inactive | 3T3 cytotox 2 inactive
CNC[C@@H]1Oc2ccc(NC(=O)NC3CCCCC3)cc2CC(=O)N([C@@H](C)CO)C[C@H]1C	none
C[C@@H]1CN([C@H](C)CO)C(=O)c2cccc(NS(C)(=O)=O)c2O[C@H]1CN(C)Cc1ccc(-c2ccccc2)cc1	none
COc1ccccc1-c1ccc([C@@H]2[C@@H](C#N)N(C(=O)C3CC3)[C@H]2CO)cc1	T cruzi growth-1 104 (no result: IDH1 R132H inh) | T cruzi growth-2 inactive | T cruzi growth-3 inactive | NIH3T3 tox inactive | 3T3 cytotox 2 inactive
CS(=O)(=O)Nc1ccc2c(c1)[C@H]1C[C@@H](CC(=O)NCc3ccncc3)O[C@@H](CO)[C@H]1O2	T cruzi growth-1 107.5 | T cruzi growth-2 inactive | T cruzi growth-3 inactive | NIH3T3 tox inactive | 3T3 cytotox 2 inactive
C[C@H](CO)N1C[C@H](C)[C@H](CN(C)S(C)(=O)=O)Oc2c(NC(=O)CCCCCC(=O)Nc3ccccc3N)cccc2C1=O	none (no result: IDH1 R132H inh, T cruzi growth-1)
C[C@@H]1CN([C@H](C)CO)C(=O)Cc2cc(N(C)C)ccc2O[C@@H]1CN(C)Cc1ccc(C(F)(F)F)cc1	none
Cn1cnc(S(=O)(=O)N2CCCCN3[C@H](CO)[C@H](c4ccc(C#CC5CC5)cc4)[C@@H]3C2)c1	none (no result: IDH1 R132H inh, KDM4C inh)
O=S(=O)(Cc1ccccc1)N1CCCCN2[C@H](CO)[C@@H](c3ccc(-c4ccc(F)cc4)cc3)[C@@H]2C1	T cruzi growth-1 109 (no result: IDH1 R132H inh) | T cruzi growth-2 108 | T cruzi growth-3 inactive | NIH3T3 tox inactive | 3T3 cytotox 2 102
CC(C)NC(=O)N1[C@H](C#N)[C@@H](c2ccc(C#CC3CC3)cc2)[C@@H]1CO	T cruzi growth-1 inconclusive (no result: IDH1 R132H inh) | T cruzi growth-2 108.7 | T cruzi growth-3 inactive | NIH3T3 tox inactive | 3T3 cytotox 2 inactive
CCCN(C)C[C@@H]1Oc2cc(C#CC3CCCC3)ccc2S(=O)(=O)N([C@@H](C)CO)C[C@H]1C	T cruzi growth-1 103 | T cruzi growth-2 108 | T cruzi growth-3 inactive | NIH3T3 tox 39 | 3T3 cytotox 2 104
COc1ccc(S(=O)(=O)N(C)C[C@@H]2Oc3ccc(NS(=O)(=O)c4ccc(F)cc4)cc3CC(=O)N([C@@H](C)CO)C[C@@H]2C)cc1	none

Screens as filed in PubChem.
